Here are results for four compounds from ChEMBL document CHEMBL1125583, “Synthesis of an (iodovinyl)misonidazole derivative for hypoxia imaging” (J Med Chem, 1991).

The nature of data set [1]: Compound was tested for the partition coefficient between octanol and water. Format: physicochemical. In a few lines: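 Octanol/water partition: octanol and water mutually pre-saturated for 24 h before the study; compound absorbance read at 318 nm in the water-saturated octanol phase and in the octanol-saturated water phase; coefficient taken as the ratio of the two absorbances.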

In the next data set the test system is CaOs-1 cell line. Nature of the data set: Anoxic/Oxic uptake ratio was measured in CaOs-1 cell line at 3h. Format: functional, cell-based. The note with it: Canis lupus familiaris. In a few lines:
(§1)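 [131I]-labelled agent at 50 μM in 1 mL medium (25 mM HEPES), rinsed then replaced with fresh labelled medium. Monolayers (exponential or unfed plateau phase) held as thin film at 37 °C under 95% air/5% CO2 (oxic) or 95% N2/5% CO2 (anoxic) for 3 h. Cells trypsinized, gamma-counted, uptake as pmol/10^6 cells. Ratio = anoxic/oxic uptake, three plates.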

The subject of another data set is EMT6. Nature of the data set: Anoxic/Oxic uptake ratio was measured in EMT-6 cell line at 3h. Format: functional, cell-based. The note with it: Mus musculus. In a few lines: as §1
The next data set deals with RIF-1. The experiment in a line: Anoxic/Oxic uptake ratio was measured in RIF-1 cell line at 3h. Format: functional, cell-based. The note with it: Mus musculus. The method in brief: as §1
The species entered for another data set is Rattus norvegicus. The experiment in a line: Anoxic/Oxic uptake ratio was measured in rat myocytes at 3h. Format: functional. The method in brief:
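Adult rat myocytes from collagenase dissociation, cultured overnight at 37 °C in modified MEM. Thin medium layer with 50 μM [131I]-labelled agent at 37 °C under 95% air/5% CO2 or 95% N2/5% CO2, anoxia confirmed by dithionite/methylene blue indicator. Cells rinsed cold, EtOH-fixed, counted microscopically, scraped and gamma-counted. Uptake as dpm per cells; eight plates.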

The next data set relates to V79. The experiment in a line: Anoxic/Oxic uptake ratio was measured in V-79 cell line at 3h. Format: functional, cell-based. The note with it: Cricetulus griseus. The method in brief:
as §1

Turning to `COC[C@H](O)Cn1cc(Br)nc1[N+](=O)[O-]`, the Partition coefficient in data set [1] worked out at 2.87.

Compound `O=[N+]([O-])c1nccn1C[C@@H](O)C/C=C/I` displayed a Partition coefficient in data set [1] of 2.52. The Uptake ratio in the data set on CaOs-1 cell line turned out to be 10.2; in the data set on EMT6, 11; in the data set on RIF-1 it was 23.2; in the data set filed under Rattus norvegicus, 22; in the data set with V79, 12.5.

On to `COC[C@H](O)Cn1ccnc1[N+](=O)[O-]`, for which the Partition coefficient in data set [1] turned out to be 0.41.

In data set [1], `O=[N+]([O-])c1nccn1C[C@@H](O)CF` returned a Partition coefficient of 0.4. Moreover, the Uptake ratio with CaOs-1 cell line was determined as 18; in the data set with EMT6 it was 12.6; in the data set on RIF-1, 28.5; in the data set listed under Rattus norvegicus it was 20.3; in the data set on V79, 27.3.
